# Published values gathered from unrelated publications.
# Lines come from different studies, so protocols differ.
# Target: Ephrin type-A receptor 5 (EPHA5, Homo sapiens, UniProt P54756)
SMILES,assay,conditions,measurement,result
Cc1ccc(Nc2nccc(N(C)c3ccc4c(C)n(C)nc4c3)n2)cc1S(N)(=O)=O,"enzyme activity, inhibitor",0.3 µM,inhibition,6%
COc1cc2ncnc(Nc3ccc(Oc4ccccc4)c(C)c3C)c2cc1OC,"enzyme activity, inhibitor",1 µM,inhibition,1%
CCOCCn1cc(C(=O)Nc2ccc(-n3nc(-c4cccnc4)cc3C(F)(F)F)cn2)ccc1=O,"cell-free assay, competition with immobilised ligand",1 µM,remaining binding,100%
Oc1ccc(-c2nc(-c3ccncc3)c(-c3ccc(F)cc3)[nH]2)cc1,cell-free assay,0.5 µM,remaining signal,90.7%
FC(F)(F)c1ccc2c(c1)nc(-c1cccnc1)n2C1CC1,"cell-free assay, competition with immobilised ligand",1 µM,remaining binding,96%
COc1cc2c(N3CCN(C(=O)Nc4ccc(OC(C)C)cc4)CC3)ncnc2cc1OCCCN1CCCCC1,cell-free assay,0.5 µM,remaining signal,104%
CC(=O)N1CCC(c2ccc(C(=O)NC3=NCCN3)cc2C(F)(F)F)CC1,"cell-free assay, competition with immobilised ligand",1 µM,remaining binding,100%
COc1cc(Cl)c(C(=O)N[C@@H](CN[C@H]2CC[C@@H](N)CC2)Cc2ccc(C#N)cc2)cc1-c1ccc(CN[C@H](C)c2ccc(C)cc2)o1,"enzyme activity, inhibitor",1 µM,remaining activity,90%
O=C(Nc1cnn(-c2csc(C(=O)NC3COC3)c2)c1)Nc1c(F)cccc1Cl,"enzyme activity, inhibitor",5 µM,remaining activity,95%
Cc1ccc(C(=O)Nc2ccc(CN3CCN(C)CC3)c(C(F)(F)F)c2)cc1C#Cc1cnc2cccnn12,cell-free assay,23.5 nM,remaining signal,31%
CNC(=O)c1cc(Oc2ccc(NC(=O)Nc3ccc(Cl)c(C(F)(F)F)c3)cc2)ccn1,"enzyme activity, inhibitor",10 µM,inhibition,92%
Cc1noc([C@H]2C[C@@H](c3ccc(C(F)(F)F)cc3)CN(C(=O)N3CCS(=O)(=O)C3)C2)n1,"cell-free assay, competition with immobilised ligand",1 µM,remaining binding,100%
CCN(CC)CCNC(=O)c1c(C)[nH]c(/C=C2\C(=O)Nc3ccc(F)cc32)c1C,"enzyme activity, inhibitor",0.3 µM,inhibition,7%
CCCS(=O)(=O)Nc1ccc(F)c(C(=O)c2c[nH]c3ncc(-c4ccc(Cl)cc4)cc23)c1F,"enzyme activity, inhibitor",1 µM,inhibition,< 20%
CC(C)(C)c1nc(-c2cccc(NS(=O)(=O)c3c(F)cccc3F)c2F)c(-c2ccnc(N)n2)s1,"enzyme activity, inhibitor, radiometric",1 µM,remaining activity,116%
CC/C(=N\NC(=O)NCc1cccc(O)c1)c1ccc(O)c(C)c1O,"enzyme activity, inhibitor",0.1 µM,inhibition,-3.3%
COc1cc(-c2cn(C3CCc4c(F)cccc4N(CC(F)(F)F)C3=O)nn2)ccc1-n1cnc(C)c1 (stereo not shown),"cell-free assay, competition with immobilised ligand",1 µM,remaining binding,100%
Cc1cnc(NC2CCOCC2)nc1-n1cnc(C(=O)NC(CN)c2cc(F)cc(Cl)c2)c1 (stereo not shown),"enzyme activity, inhibitor, radiometric",1 µM,remaining activity,92%
C[C@@H]1CN(c2cc(-c3nn(C)c4ccc(OC5(C)CC5)cc34)ncn2)C[C@H](C)O1,"cell-free assay, competition with immobilised ligand",1 µM,remaining binding,100%
CC(C)(O)[C@H]1CC[C@H](Nc2ccc3ncc(-c4cccc(C(F)(F)F)c4)n3n2)CC1,"enzyme activity, inhibitor",1 µM,remaining activity,101%
O=c1nc(-c2ccccn2)sc2ccccc12,"cell-free assay, competition with immobilised ligand",1 µM,remaining binding,94%
Cc1ccc(C(=O)NCc2ccsc2)cc1C#Cc1cn(C(C)C)c2ncnc(N)c12,"enzyme activity, inhibitor",1 µM,activity vs control,1%
COc1cc(-c2cc(-c3ccc(N4CCNCC4)cc3)cnc2C)cc(OC)c1OC,"enzyme activity, inhibitor",0.1 µM,inhibition,5%
N#CCCc1ccc2c(c1)-c1[nH]c3ccc([N+](=O)[O-])cc3c1CC(=O)N2,cell-free assay,0.5 µM,remaining signal,88.5%
Nc1ncnc2occ(-c3ccc(NC(=O)Nc4cc(C(F)(F)F)ccc4F)cc3)c12,cell-free assay,20 µM,remaining signal,0.05%
